Data reported in article PMC9049141 (RSC Advances, 2020).
Square brackets hold non-standard residues; d marks the D form. Ends that are not written are not given here. * marks the point of attachment. FITC = O=C1OC2(c3ccc(O)cc3Oc3cc(O)ccc32)c2ccc(NC(=S)*)cc21; Stearoyl = CCCCCCCCCCCCCCCCCC(=O)*; Palmitoyl = CCCCCCCCCCCCCCCC(=O)*; Myristoyl = CCCCCCCCCCCCCC(=O)*; Aib = CC(C)(N)C(=O)O; Ahx = NCCCCCC(=O)O

Legend:
HSA = HSA (Homo sapiens, UniProt P02768); assay: Albumin binding affinity by surface plasmon resonance; settings: for k a / k d: SPR, BIAcoT200 system, HSA; for Kd: human, HSA (human serum albumin), surface plasmon resonance
[1] = Plasma stability test in human plasma with or without HSA; assay type: in vitro ADME
Method in brief: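 Albumin-depleted human plasma was prepared with a blue-dye albumin removal kit. Test peptides at a final 1 mg L−1 were incubated at 37 °C in human plasma with or without HSA. Samples were taken at time points from 0 to 144 h and analysed by LC-MS/MS.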

GK rats = assay: Modified multiple OGTTs; assay type: in vivo
Method in brief: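 Male GK rats (purchased at 6–8 weeks) got one s.c. dose of saline, test compound (10, 30, 90 nmol kg−1) or a reference GLP-1 analog (90 nmol kg−1). Repeated oral glucose challenges followed, the first at 0.5 h after dosing. Glucose was read by glucometer. AUCs were taken for 0–2, 72–74 and 144–146 h, and the percent AUC reduction was calculated versus saline.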

db/db mice [2] = assay: Oral glucose tolerance test; assay type: in vivo
Method in brief: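 Male db/db mice were fasted overnight and split into five groups. They received saline or test compound s.c. at 10, 30, 90 or 150 nmol kg−1, half an hour before an oral glucose load of 2.0 g kg−1. Blood glucose was read by handheld glucometer before and 15, 30, 60 and 120 min after the load. Data are mean ± SD with one-way ANOVA.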

db/db mice [3] = assay: Chronic in vivo study, 8 weeks, db/db mice; settings: for ALT / AST / HDL / LDL / LDL/HDL / TC / TG: db/db mice serum, 8 weeks twice-weekly s.c.; for decrease of OGTT AUC after 8 week treatment compared with day 0: n = 8
Method in brief: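 Male db/db mice (purchased at 6–8 weeks, housed six per cage, 12 h light–dark) got twice-weekly s.c. saline, a reference GLP-1 analog (90 nmol kg−1) or test compound (10, 30, 90 nmol kg−1) for eight weeks. Blood biochemical parameters were measured on an automatic biochemical analyzer. Pancreas was paraffin-embedded and H&E-stained. Data are mean ± SD; one-way ANOVA, P < 0.05.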

[4] = Pharmacokinetic study in rhesus monkey; assay type: in vivo; settings: plasma, sc
Method in brief: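 Male rhesus monkeys received one s.c. dose of test compound at 10, 30 or 90 nmol kg−1. Blood was drawn pre-dose and at 1, 2, 4, 8, 24, 36, 48, 72, 96, 120, 144 and 168 h. Intact peptide and free GLP-1 (A8Aib) in plasma were quantified by LC-MS/MS.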

db/db mice [5] = assay: Hypoglycemic duration test; assay type: in vivo; settings: non-fasted db/db mice
Method in brief: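 Non-fasted db/db mice with free food and water got one s.c. dose of saline, a reference GLP-1 analog (90 nmol kg−1) or test compound (10, 30, 90 nmol kg−1). Tail-vein blood was sampled at 0, 0.5, 1, 2, 4, 8, 24, 36, 48, 72, 120, 168 and 216 h, with glucose by glucometer. Hypoglycemic duration was the time BGL stayed under 8.35 mmol L−1. Data are mean ± SD; one-way ANOVA.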

[6] = human plasma without albumin (HSA-free)
[7] = single s.c. 10 nmol kg^−1, n = 8
[8] = single s.c. 30 nmol kg^−1, n = 8
[9] = single s.c. 90 nmol kg^−1, n = 8

HSA, sequence (P02768 25-609): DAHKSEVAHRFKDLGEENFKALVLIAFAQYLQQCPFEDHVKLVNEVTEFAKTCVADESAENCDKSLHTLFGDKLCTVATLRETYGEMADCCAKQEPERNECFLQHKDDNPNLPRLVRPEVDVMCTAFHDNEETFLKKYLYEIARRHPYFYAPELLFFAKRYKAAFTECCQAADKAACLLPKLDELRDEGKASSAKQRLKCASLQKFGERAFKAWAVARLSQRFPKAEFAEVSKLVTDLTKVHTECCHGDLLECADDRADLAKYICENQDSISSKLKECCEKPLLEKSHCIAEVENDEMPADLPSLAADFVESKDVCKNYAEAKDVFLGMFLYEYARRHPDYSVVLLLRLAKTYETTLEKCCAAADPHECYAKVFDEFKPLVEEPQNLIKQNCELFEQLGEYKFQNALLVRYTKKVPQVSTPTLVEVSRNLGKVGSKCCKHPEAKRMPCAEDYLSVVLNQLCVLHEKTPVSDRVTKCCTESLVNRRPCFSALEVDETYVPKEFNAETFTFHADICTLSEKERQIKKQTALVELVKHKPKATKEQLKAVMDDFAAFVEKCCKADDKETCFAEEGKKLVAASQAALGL

{FITC-Ahx}-EK(Myristoyl)YEEYEGGGGSGGGGSFNPRH[Aib]EGTFTSDVSSYLEGQAAKEFIAWLVKGRG (N-terminus assumed) [PES04]
k a (HSA): 1240 M⁻¹ s⁻¹
k d (HSA): 0.0332 s⁻¹
Kd (HSA): 26.7 µM

{FITC-Ahx}-EK(Palmitoyl)YEEYEGGGGSGGGGSFNPRH[Aib]EGTFTSDVSSYLEGQAAKEFIAWLVKGRG (N-terminus assumed) [PES05]
k a (HSA): 8900 M⁻¹ s⁻¹
k d (HSA): 0.0722 s⁻¹
Kd (HSA): 8.11 µM

{FITC-Ahx}-EK(Stearoyl)YEEYEGGGGSGGGGSFNPRH[Aib]EGTFTSDVSSYLEGQAAKEFIAWLVKGRG (N-terminus assumed) [PES06]
k a (HSA): 18800 M⁻¹ s⁻¹
k d (HSA): 0.0922 s⁻¹
Kd (HSA): 4.9 µM

{FITC-Ahx}-EYEEK(Myristoyl)YEGGGGSGGGGSFNPRH[Aib]EGTFTSDVSSYLEGQAAKEFIAWLVKGRG (N-terminus assumed) [PES13]
k a (HSA): 11000 M⁻¹ s⁻¹
k d (HSA): 0.00422 s⁻¹
Kd (HSA): 0.383 µM
half-life at 1 mg L^−1 ([1]; human plasma with HSA): 68.7 h
half-life at 1 mg L^−1 [1, 6]: 64.4 h

{FITC-Ahx}-EYEEK(Palmitoyl)YEGGGGSGGGGSFNPRH[Aib]EGTFTSDVSSYLEGQAAKEFIAWLVKGRG (N-terminus assumed) [PES14]
k a (HSA): 14500 M⁻¹ s⁻¹
k d (HSA): 0.0101 s⁻¹
Kd (HSA): 0.696 µM
AUC-lowering percentage in third OGTT (144–146 h) versus placebo (GK rats; [7]): 22.1%
AUC-lowering percentage in third OGTT (144–146 h) versus placebo (GK rats; [8]): 31.0%
AUC-lowering percentage in third OGTT (144–146 h) versus placebo (GK rats; [9]): 44.7%
half-life at 1 mg L^−1 ([1]; human plasma with HSA): > 72 h
half-life at 1 mg L^−1 [1, 6]: 60.1 h
glucose AUC in OGTT (db/db mice [2]; single s.c. 90 nmol kg^−1, AUC0–120 min): 780.17 nmol/L/min
glucose AUC in OGTT (db/db mice [2]; single s.c. 150 nmol kg^−1, AUC0–120 min): 738.56 nmol/L/min
ALT (db/db mice [3]; 10 nM kg^−1, mean ± SD n = 8): 59.2 ± 2.8 IU L^−1
AST (db/db mice [3]; 10 nM kg^−1, mean ± SD n = 8): 158 ± 12.2 IU L^−1
HDL (db/db mice [3]; 10 nM kg^−1, mean ± SD n = 8): 2.5 ± 0.6 mmol/L
LDL (db/db mice [3]; 10 nM kg^−1, mean ± SD n = 8): 1.6 ± 0.3 mmol/L
LDL/HDL (db/db mice [3]; 10 nM kg^−1, mean ± SD n = 8): 0.64 ± 0.19
TC (db/db mice [3]; 10 nM kg^−1, mean ± SD n = 8): 4.8 ± 0.6 mmol/L
TG (db/db mice [3]; 10 nM kg^−1, mean ± SD n = 8): 1.1 ± 0.1 mmol/L
ALT (db/db mice [3]; 30 nM kg^−1, mean ± SD n = 8): 55.0 ± 4.0 IU L^−1
AST (db/db mice [3]; 30 nM kg^−1, mean ± SD n = 8): 140 ± 9.9 IU L^−1
HDL (db/db mice [3]; 30 nM kg^−1, mean ± SD n = 8): 2.5 ± 0.5 mmol/L
LDL (db/db mice [3]; 30 nM kg^−1, mean ± SD n = 8): 1.4 ± 0.2 mmol/L
LDL/HDL (db/db mice [3]; 30 nM kg^−1, mean ± SD n = 8): 0.44 ± 0.15
TC (db/db mice [3]; 30 nM kg^−1, mean ± SD n = 8): 4.4 ± 0.3 mmol/L
TG (db/db mice [3]; 30 nM kg^−1, mean ± SD n = 8): 1.0 ± 0.7 mmol/L
area and number of pancreatic islets (db/db mice [3]; db/db mice, 8 weeks, H&E staining, compared with saline): increased
reduction of LDL/HDL ratio (db/db mice [3]; db/db mice, after 8 week exposure): up to 47%
insulin immunoreactivity (db/db mice [3]; db/db mice, chronic treatment 8 weeks, pancreas sections): preserved proper insulin immunoreactivity
decrease of OGTT AUC after 8 week treatment compared with day 0 (db/db mice [3]; db/db mice, twice-weekly s.c. 10 nmol kg^−1, 8 weeks): 17.1%
decrease of OGTT AUC after 8 week treatment compared with day 0 (db/db mice [3]; db/db mice, twice-weekly s.c. 30 nmol kg^−1, 8 weeks): 28.9%
decrease of OGTT AUC after 8 week treatment compared with day 0 (db/db mice [3]; db/db mice, twice-weekly s.c. 90 nmol kg^−1, 8 weeks): 58.2%
body weight gain, food intake and fat% (db/db mice [3]; db/db mice, twice-weekly s.c. 10, 30 and 90 nmol kg^−1, 56 days, vs saline): obviously reduction
half-life ([4]; 10 nmol kg^−1): 62.6 h
half-life ([4]; 30 nmol kg^−1): 78.8 h
half-life ([4]; 90 nmol kg^−1): 95.1 h
time hypoglycemic effects maintained (db/db mice [5]; single s.c. 10 nmol kg^−1): more than 120 h
decrease of BGL AUC for 0–192 h compared with saline (db/db mice [5]; [7]): 38.4%
time hypoglycemic effects maintained (db/db mice [5]; single s.c. 30 nmol kg^−1): > 168 h
decrease of BGL AUC for 0–192 h compared with saline (db/db mice [5]; [8]): 49.3%
duration for BGLs rebound over 8.35 mmol L^−1 (db/db mice [5]; [8]): 22.3 h
time hypoglycemic effects maintained (db/db mice [5]; single s.c. 90 nmol kg^−1): > 216 h
decrease of BGL AUC for 0–192 h compared with saline (db/db mice [5]; [9]): 65.0%
duration for BGLs rebound over 8.35 mmol L^−1 (db/db mice [5]; [9]): 50.8 h
time for BGLs to reach the normoglycemic value (db/db mice [5]; single s.c. 30 and 90 nmol kg^−1): ≤ 2 h

{FITC-Ahx}-EYEEK(Stearoyl)YEGGGGSGGGGSFNPRH[Aib]EGTFTSDVSSYLEGQAAKEFIAWLVKGRG (N-terminus assumed) [PES15]
k a (HSA): 21800 M⁻¹ s⁻¹
k d (HSA): 0.0112 s⁻¹
Kd (HSA): 0.512 µM
half-life at 1 mg L^−1 ([1]; human plasma with HSA): 56.5 h
half-life at 1 mg L^−1 [1, 6]: 48.5 h

{FITC-Ahx}-EYEEYEK(Myristoyl)GGGGSGGGGSFNPRH[Aib]EGTFTSDVSSYLEGQAAKEFIAWLVKGRG (N-terminus assumed) [PES19]
k a (HSA): 2500 M⁻¹ s⁻¹
k d (HSA): 0.0222 s⁻¹
Kd (HSA): 8.73 µM

{FITC-Ahx}-EYEEYEK(Palmitoyl)GGGGSGGGGSFNPRH[Aib]EGTFTSDVSSYLEGQAAKEFIAWLVKGRG (N-terminus assumed) [PES20]
k a (HSA): 3180 M⁻¹ s⁻¹
k d (HSA): 0.0534 s⁻¹
Kd (HSA): 16.8 µM

{FITC-Ahx}-EYEEYEK(Stearoyl)GGGGSGGGGSFNPRH[Aib]EGTFTSDVSSYLEGQAAKEFIAWLVKGRG (N-terminus assumed) [PES21]
k a (HSA): 11400 M⁻¹ s⁻¹
k d (HSA): 0.036 s⁻¹
Kd (HSA): 3.16 µM

{FITC-Ahx}-EYEEYK(Myristoyl)EGGGGSGGGGSFNPRH[Aib]EGTFTSDVSSYLEGQAAKEFIAWLVKGRG (N-terminus assumed) [PES16]
k a (HSA): 11000 M⁻¹ s⁻¹
k d (HSA): 0.0192 s⁻¹
Kd (HSA): 1.74 µM

{FITC-Ahx}-EYEEYK(Palmitoyl)EGGGGSGGGGSFNPRH[Aib]EGTFTSDVSSYLEGQAAKEFIAWLVKGRG (N-terminus assumed) [PES17]
k a (HSA): 12000 M⁻¹ s⁻¹
k d (HSA): 0.0627 s⁻¹
Kd (HSA): 5.21 µM

{FITC-Ahx}-EYEEYK(Stearoyl)EGGGGSGGGGSFNPRH[Aib]EGTFTSDVSSYLEGQAAKEFIAWLVKGRG (N-terminus assumed) [PES18]
k a (HSA): 11400 M⁻¹ s⁻¹
k d (HSA): 0.036 s⁻¹
Kd (HSA): 3.16 µM

{FITC-Ahx}-EYEK(Myristoyl)EYEGGGGSGGGGSFNPRH[Aib]EGTFTSDVSSYLEGQAAKEFIAWLVKGRG (N-terminus assumed) [PES10]
k a (HSA): 12900 M⁻¹ s⁻¹
k d (HSA): 0.0328 s⁻¹
Kd (HSA): 2.54 µM

{FITC-Ahx}-EYEK(Palmitoyl)EYEGGGGSGGGGSFNPRH[Aib]EGTFTSDVSSYLEGQAAKEFIAWLVKGRG (N-terminus assumed) [PES11]
k a (HSA): 8380 M⁻¹ s⁻¹
k d (HSA): 0.0782 s⁻¹
Kd (HSA): 9.33 µM

{FITC-Ahx}-EYEK(Stearoyl)EYEGGGGSGGGGSFNPRH[Aib]EGTFTSDVSSYLEGQAAKEFIAWLVKGRG (N-terminus assumed) [PES12]
k a (HSA): 21700 M⁻¹ s⁻¹
k d (HSA): 0.0531 s⁻¹
Kd (HSA): 2.45 µM

{FITC-Ahx}-EYK(Myristoyl)EEYEGGGGSGGGGSFNPRH[Aib]EGTFTSDVSSYLEGQAAKEFIAWLVKGRG (N-terminus assumed) [PES07]
k a (HSA): 8240 M⁻¹ s⁻¹
k d (HSA): 0.0632 s⁻¹
Kd (HSA): 7.61 µM

{FITC-Ahx}-EYK(Palmitoyl)EEYEGGGGSGGGGSFNPRH[Aib]EGTFTSDVSSYLEGQAAKEFIAWLVKGRG (N-terminus assumed) [PES08]
k a (HSA): 26700 M⁻¹ s⁻¹
k d (HSA): 0.0942 s⁻¹
Kd (HSA): 3.53 µM

{FITC-Ahx}-EYK(Stearoyl)EEYEGGGGSGGGGSFNPRH[Aib]EGTFTSDVSSYLEGQAAKEFIAWLVKGRG (N-terminus assumed) [PES09]
k a (HSA): 12100 M⁻¹ s⁻¹
k d (HSA): 0.0531 s⁻¹
Kd (HSA): 4.32 µM

{FITC-Ahx}-K(Myristoyl)EYEEYEGGGGSGGGGSFNPRH[Aib]EGTFTSDVSSYLEGQAAKEFIAWLVKGRG (N-terminus assumed) [PES01]
k a (HSA): 6900 M⁻¹ s⁻¹
k d (HSA): 0.0182 s⁻¹
Kd (HSA): 2.66 µM

{FITC-Ahx}-K(Stearoyl)EYEEYEGGGGSGGGGSFNPRH[Aib]EGTFTSDVSSYLEGQAAKEFIAWLVKGRG (N-terminus assumed) [PES03]
k a (HSA): 12800 M⁻¹ s⁻¹
k d (HSA): 0.0322 s⁻¹
Kd (HSA): 2.51 µM
